According to ChEMBL document CHEMBL1124847, “Synthesis and antiviral activity of metabolites of rimantadine” (1990):
In brackets after ≈: the same amount, converted by molar mass.

What was measured:
Type in all cases: functional
Details in all cases: Canis lupus familiaris, read-out: ID50 (the source's name)
MDCK [1] = test: Antiviral activity against influenza A virus (Taiwan) in Madin Darby canine kidney (MDCK) cell culture
Method in brief: (§1)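 Confluent MDCK monolayers were given compound in serial 2-fold dilutions, then infected with 100 TCID50 of virus and incubated at 35 °C for 48 h. Cells were fixed, stained and scored microscopically for cytopathic effect. The dose giving 50% inhibition of CPE was read when infected controls just reached 100% CPE, in ng/mL, as the mean ± SD of at least three determinations.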

MDCK [2] = test: Antiviral activity against influenza A virus (Mississippi) in Madin Darby canine kidney (MDCK) cell culture; method in brief: as §1
MDCK [3] = test: Antiviral activity against influenza A virus (NY/83/5) in Madin Darby canine kidney (MDCK) cell culture; method in brief: as §1

| Structure (SMILES) | IC50 (MDCK [1]) [µg/mL] | IC50 (MDCK [2]) [µg/mL] | IC50 (MDCK [3]) [µg/mL] |
| --- | --- | --- | --- |
| CC(N)C12CC3CC(CC(C3)C1)C2 (stereo not given) [RIMANTADINE] | 0.0098 (≈ 0.0547 µM) | 0.021 (≈ 0.117 µM) | 0.012 (≈ 0.0669 µM) |
| CC(N)C12CC3CC(C1)C(O)C(C3)C2 (stereo not given) | 1.5 (≈ 7.68 µM) | 3.4 (≈ 17.4 µM) | 0.804 (≈ 4.12 µM) |
| CC(N)C12CC3CC(CC(C3)C1O)C2 (stereo not given) | 0.16 (≈ 0.819 µM) | 0.15 (≈ 0.768 µM) | 0.101 (≈ 0.517 µM) |
| CC(N)C12CC3CC(CC(O)(C3)C1)C2 (stereo not given) [3-HYDROXYRIMANTADINE] | 5.4 (≈ 27.6 µM) | 6.7 (≈ 34.3 µM) | 4 (≈ 20.5 µM) |
| NC12CC3CC(CC(C3)C1)C2 [AMANTADINE] | 0.116 (≈ 0.767 µM) | 0.113 (≈ 0.747 µM) | 0.08 (≈ 0.529 µM) |
